biological target: T1, Cytochrome P450 11B2, mitochondrial (Homo sapiens, UniProt P19099); test: Inhibition of human CYP11B2 expressed in V79 MZh cells using [14C]-deoxycorticosterone substrate incubated for 6 hrs by HPTLC method; assay type: cell-based, V79MZh; conditions: not given
T1 sequence (P19099 whole entry): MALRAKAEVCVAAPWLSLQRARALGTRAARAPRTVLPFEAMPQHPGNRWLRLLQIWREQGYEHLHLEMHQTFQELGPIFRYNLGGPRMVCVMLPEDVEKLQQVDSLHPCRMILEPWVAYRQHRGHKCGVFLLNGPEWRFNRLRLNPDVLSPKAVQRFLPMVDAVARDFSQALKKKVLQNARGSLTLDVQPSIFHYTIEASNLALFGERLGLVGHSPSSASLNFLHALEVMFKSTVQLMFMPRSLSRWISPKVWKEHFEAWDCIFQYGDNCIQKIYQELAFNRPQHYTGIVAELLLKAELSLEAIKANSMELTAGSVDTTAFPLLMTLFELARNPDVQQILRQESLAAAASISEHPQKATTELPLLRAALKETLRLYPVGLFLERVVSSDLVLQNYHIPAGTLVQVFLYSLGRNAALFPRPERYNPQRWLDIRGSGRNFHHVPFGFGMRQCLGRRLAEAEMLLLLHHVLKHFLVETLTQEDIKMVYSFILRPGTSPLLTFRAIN
In short: (§1)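 V79 MZh cells expressing human CYP11B1 or CYP11B2 were incubated 6 h with [¹⁴C]-deoxycorticosterone and inhibitor at various concentrations. Steroids were extracted with ethyl acetate, separated by HPTLC and quantified by phosphoimager.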

Row | SMILES | IC50 [µM]
1 | Cc1ccncc1-c1cc(F)c2c(c1)CCc1nnc(C)n1-2 | 0.0042
2 | CC(C)c1nnc2n1-c1cc(F)c(-c3cccnc3)cc1CC2 | > 10
3 | Fc1cncc(-c2cc(F)c3c(c2)CCc2nncn2-3)c1 | 0.335

Further lines, results first:

Row | IC50 [µM] | SMILES
4 | 1.18 | Cc1nnc2n1-c1c(F)cc(-c3cncc(C#N)c3)cc1CC2
5 | 0.708 | O=C(c1ccccc1)c1nnc2n1-c1c(F)cc(-c3cccnc3)cc1CC2
6 | 0.0897 | Cc1nnc2n1-c1c(F)cc(-c3cncc(F)c3)cc1CC2
7 | > 10 | Fc1cc2c(cc1-c1cccnc1)CCc1nnc(-c3ccncc3)n1-2

biological target: T2, Cytochrome P450 11B1, mitochondrial (Homo sapiens, UniProt P15538); test: Inhibition of human CYP11B1 expressed in V79 MZh cells using [14C]-deoxycorticosterone substrate incubated for 6 hrs by HPTLC method; assay type: cell-based, V79MZh; conditions: not given; in short: as §1
T2 sequence (P15538 whole entry): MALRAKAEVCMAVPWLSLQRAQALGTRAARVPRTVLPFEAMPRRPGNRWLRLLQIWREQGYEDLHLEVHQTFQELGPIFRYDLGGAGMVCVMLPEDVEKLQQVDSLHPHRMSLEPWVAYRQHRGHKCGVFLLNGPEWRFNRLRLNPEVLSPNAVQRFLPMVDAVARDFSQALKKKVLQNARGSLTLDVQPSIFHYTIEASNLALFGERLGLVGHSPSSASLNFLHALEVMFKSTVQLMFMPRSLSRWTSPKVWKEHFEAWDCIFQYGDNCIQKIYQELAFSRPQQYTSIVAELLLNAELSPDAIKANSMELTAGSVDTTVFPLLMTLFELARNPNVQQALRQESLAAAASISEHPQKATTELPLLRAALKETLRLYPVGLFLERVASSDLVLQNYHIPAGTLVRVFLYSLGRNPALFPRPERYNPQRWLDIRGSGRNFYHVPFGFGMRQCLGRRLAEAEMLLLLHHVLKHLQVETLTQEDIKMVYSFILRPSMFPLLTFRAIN

Row | SMILES | IC50 [µM]
8 | CC(C)c1nnc2n1-c1cc(F)c(-c3cccnc3)cc1CC2 | > 10
9 | Fc1cncc(-c2cc(F)c3c(c2)CCc2nncn2-3)c1 | > 10

Continued, values first:

Row | IC50 [µM] | SMILES
10 | > 10 | Cc1nnc2n1-c1c(F)cc(-c3cncc(C#N)c3)cc1CC2
11 | > 10 | O=C(c1ccccc1)c1nnc2n1-c1c(F)cc(-c3cccnc3)cc1CC2
12 | > 10 | Fc1cc2c(cc1-c1cccnc1)CCc1nnc(-c3ccncc3)n1-2

species on record: Homo sapiens; test: Selectivity index, ratio of IC50 for human CYP11B1 to IC50 human CYP11B2; conditions: not given

Row | Ratio IC50 | SMILES
13 | 422 | Cc1ccncc1-c1cc(F)c2c(c1)CCc1nnc(C)n1-2
14 | 329 | Cc1nnc2n1-c1c(F)cc(-c3cncc(F)c3)cc1CC2

tested on: not listed separately; test: Half life in human hepatic microsomes at 1 uM in presence of NADPH system by LC-MS/MS method; assay type: ADME, Microsome; conditions: liver microsomes
In short: (§2)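 Pooled mixed-gender human liver microsomes at 0.5 mg/mL final protein in potassium phosphate–MgCl₂ buffer (100 mM, pH 7.4). Compound at 1 μM final with NADPH system, 37 °C. Samples at 2, 5, 15, 30 and 45 min, quenched with acetonitrile, vortexed, centrifuged, and supernatant analysed by LC–MS/MS.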

Row | half-life at 1 µM [h] | SMILES
15 | > 2 | Cc1ccncc1-c1cc(F)c2c(c1)CCc1nnc(C)n1-2
16 | > 2 | Cc1nnc2n1-c1c(F)cc(-c3cncc(F)c3)cc1CC2

tested on: not listed separately; test: Intrinsic clearance in human hepatic microsomes at 1 uM in presence of NADPH system by LC-MS/MS method; assay type: ADME; conditions: liver microsomes, read-out: CLH; in short: as §2

Row | microsomal CLint at 1 µM [µL/min/mg] | SMILES
17 | 4 | Cc1ccncc1-c1cc(F)c2c(c1)CCc1nnc(C)n1-2
18 | 12 | Cc1nnc2n1-c1c(F)cc(-c3cncc(F)c3)cc1CC2

tested on: not listed separately; test: Stability in human hepatic microsomes assessed as unchanged compound level at 1 uM after 120 mins in presence of NADPH system by LC-MS/MS method; assay type: ADME, Microsome; conditions: liver microsomes, read-out: Stability

Row | remaining at 2 h, 1 µM [%] | SMILES
19 | 80 | Cc1ccncc1-c1cc(F)c2c(c1)CCc1nnc(C)n1-2

biological target: T3, Aromatase (Homo sapiens, UniProt P11511); test: Inhibition of CYP19 in human placental microsomes using [1beta-3H]androstenedione substrate; design: species or system Placenta; conditions: not given
T3 sequence (P11511 whole entry): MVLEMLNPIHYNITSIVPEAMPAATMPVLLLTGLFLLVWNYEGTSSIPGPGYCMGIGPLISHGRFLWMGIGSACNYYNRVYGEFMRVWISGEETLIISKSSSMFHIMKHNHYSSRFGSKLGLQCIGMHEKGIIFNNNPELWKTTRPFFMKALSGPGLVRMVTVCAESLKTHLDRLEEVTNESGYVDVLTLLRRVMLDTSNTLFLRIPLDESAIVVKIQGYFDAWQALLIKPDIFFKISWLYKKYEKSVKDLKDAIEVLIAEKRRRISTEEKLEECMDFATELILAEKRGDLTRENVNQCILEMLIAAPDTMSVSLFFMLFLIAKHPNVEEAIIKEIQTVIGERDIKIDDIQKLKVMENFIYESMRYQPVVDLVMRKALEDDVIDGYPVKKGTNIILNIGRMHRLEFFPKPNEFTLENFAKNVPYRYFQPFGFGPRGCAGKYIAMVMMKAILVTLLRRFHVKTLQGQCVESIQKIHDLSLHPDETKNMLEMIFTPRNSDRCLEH

Row | SMILES | IC50 [µM]
20 | Cc1ccncc1-c1cc(F)c2c(c1)CCc1nnc(C)n1-2 | > 10
21 | CC(C)c1nnc2n1-c1cc(F)c(-c3cccnc3)cc1CC2 | > 10
22 | Fc1cncc(-c2cc(F)c3c(c2)CCc2nncn2-3)c1 | > 10

Other lines, results leading:

Row | IC50 [µM] | SMILES
23 | > 10 | Cc1nnc2n1-c1c(F)cc(-c3cncc(C#N)c3)cc1CC2
24 | > 10 | O=C(c1ccccc1)c1nnc2n1-c1c(F)cc(-c3cccnc3)cc1CC2
25 | > 10 | Cc1nnc2n1-c1c(F)cc(-c3cncc(F)c3)cc1CC2
26 | > 10 | Fc1cc2c(cc1-c1cccnc1)CCc1nnc(-c3ccncc3)n1-2

biological target: T4, Steroid 17-alpha-hydroxylase/17,20 lyase (Homo sapiens, UniProt P05093); test: Inhibition of human CYP17 expressed in Escherichia coli coexpressing human CYP17 and NADPH-P450 reductase; conditions: not given
T4 sequence (P05093 whole entry): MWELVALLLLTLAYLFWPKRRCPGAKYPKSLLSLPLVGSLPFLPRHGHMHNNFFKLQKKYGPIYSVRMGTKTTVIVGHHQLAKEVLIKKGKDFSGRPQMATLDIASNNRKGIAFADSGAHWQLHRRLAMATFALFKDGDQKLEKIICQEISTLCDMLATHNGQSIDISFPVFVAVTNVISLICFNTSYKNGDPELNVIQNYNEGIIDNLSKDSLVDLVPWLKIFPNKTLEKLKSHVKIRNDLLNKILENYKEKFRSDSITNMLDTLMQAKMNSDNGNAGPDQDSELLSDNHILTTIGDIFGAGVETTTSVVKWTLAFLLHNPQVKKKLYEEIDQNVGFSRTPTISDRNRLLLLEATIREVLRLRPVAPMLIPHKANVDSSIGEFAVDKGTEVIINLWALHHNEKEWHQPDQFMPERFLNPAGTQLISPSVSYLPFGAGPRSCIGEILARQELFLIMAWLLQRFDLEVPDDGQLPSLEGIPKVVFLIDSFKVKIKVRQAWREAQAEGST

Row | SMILES | IC50 [µM]
27 | Cc1ccncc1-c1cc(F)c2c(c1)CCc1nnc(C)n1-2 | > 10
28 | CC(C)c1nnc2n1-c1cc(F)c(-c3cccnc3)cc1CC2 | > 10
29 | Fc1cncc(-c2cc(F)c3c(c2)CCc2nncn2-3)c1 | > 10

Next, values leading:

Row | IC50 [µM] | SMILES
30 | > 10 | Cc1nnc2n1-c1c(F)cc(-c3cncc(C#N)c3)cc1CC2
31 | > 10 | O=C(c1ccccc1)c1nnc2n1-c1c(F)cc(-c3cccnc3)cc1CC2
32 | > 10 | Cc1nnc2n1-c1c(F)cc(-c3cncc(F)c3)cc1CC2
33 | > 10 | Fc1cc2c(cc1-c1cccnc1)CCc1nnc(-c3ccncc3)n1-2

biological target: T5, Cytochrome P450 1A2 (Homo sapiens, UniProt P05177); test: Inhibition of human recombinant CYP1A2 using phenacetin substrate by LC-MS/MS method; assay type: ADME; conditions: not given
T5 sequence (P05177 whole entry): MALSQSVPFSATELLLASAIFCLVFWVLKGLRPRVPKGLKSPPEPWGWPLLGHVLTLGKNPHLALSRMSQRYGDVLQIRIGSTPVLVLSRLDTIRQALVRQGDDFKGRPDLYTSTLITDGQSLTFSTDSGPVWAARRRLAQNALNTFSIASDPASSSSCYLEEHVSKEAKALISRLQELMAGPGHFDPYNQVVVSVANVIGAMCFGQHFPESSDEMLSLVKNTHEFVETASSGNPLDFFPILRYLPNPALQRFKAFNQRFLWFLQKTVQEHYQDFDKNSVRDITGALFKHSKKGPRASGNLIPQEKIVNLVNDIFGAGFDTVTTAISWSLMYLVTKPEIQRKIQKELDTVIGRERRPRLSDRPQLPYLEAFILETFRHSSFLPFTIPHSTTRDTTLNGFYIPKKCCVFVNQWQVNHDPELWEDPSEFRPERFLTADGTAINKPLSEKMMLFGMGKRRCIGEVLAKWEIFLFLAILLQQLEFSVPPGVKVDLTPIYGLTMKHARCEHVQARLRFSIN
In short: (§3)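 Compounds tested in duplicate at six concentrations up to 50 μM. Acetonitrile quench at one time point, then LC–MS/MS of probe metabolites. Metabolites were normalized to vehicle controls and IC50 calculated.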

Row | IC50 [µM] | SMILES
34 | > 50 | Cc1ccncc1-c1cc(F)c2c(c1)CCc1nnc(C)n1-2
35 | > 50 | Cc1nnc2n1-c1c(F)cc(-c3cncc(F)c3)cc1CC2

biological target: Cytochrome P450 2C9 (Homo sapiens, UniProt P11712); test: Inhibition of human recombinant CYP2C9 using diclofenac substrate by LC-MS/MS method; assay type: ADME; conditions: not given; in short: as §3
Sequence (P11712 whole entry): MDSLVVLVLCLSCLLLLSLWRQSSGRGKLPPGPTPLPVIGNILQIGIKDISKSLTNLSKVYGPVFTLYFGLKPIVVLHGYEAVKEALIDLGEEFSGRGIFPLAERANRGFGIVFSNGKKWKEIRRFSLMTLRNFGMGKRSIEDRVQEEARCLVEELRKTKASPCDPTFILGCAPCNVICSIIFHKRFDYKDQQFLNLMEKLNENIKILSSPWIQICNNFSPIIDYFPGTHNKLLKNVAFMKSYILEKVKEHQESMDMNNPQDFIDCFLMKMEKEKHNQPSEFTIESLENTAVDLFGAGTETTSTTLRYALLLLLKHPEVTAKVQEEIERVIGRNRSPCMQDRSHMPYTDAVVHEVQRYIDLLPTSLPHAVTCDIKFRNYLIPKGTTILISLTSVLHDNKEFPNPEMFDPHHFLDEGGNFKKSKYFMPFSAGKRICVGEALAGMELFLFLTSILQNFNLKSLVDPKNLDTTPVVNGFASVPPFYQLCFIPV

Row | IC50 [µM] | SMILES
36 | > 50 | Cc1ccncc1-c1cc(F)c2c(c1)CCc1nnc(C)n1-2
37 | > 50 | Cc1nnc2n1-c1c(F)cc(-c3cncc(F)c3)cc1CC2

biological target: Cytochrome P450 2C19 (Homo sapiens, UniProt P33261); test: Inhibition of human recombinant CYP2C19 using smephenytoin substrate by LC-MS/MS method; assay type: ADME; conditions: not given; in short: as §3
Sequence (P33261 whole entry): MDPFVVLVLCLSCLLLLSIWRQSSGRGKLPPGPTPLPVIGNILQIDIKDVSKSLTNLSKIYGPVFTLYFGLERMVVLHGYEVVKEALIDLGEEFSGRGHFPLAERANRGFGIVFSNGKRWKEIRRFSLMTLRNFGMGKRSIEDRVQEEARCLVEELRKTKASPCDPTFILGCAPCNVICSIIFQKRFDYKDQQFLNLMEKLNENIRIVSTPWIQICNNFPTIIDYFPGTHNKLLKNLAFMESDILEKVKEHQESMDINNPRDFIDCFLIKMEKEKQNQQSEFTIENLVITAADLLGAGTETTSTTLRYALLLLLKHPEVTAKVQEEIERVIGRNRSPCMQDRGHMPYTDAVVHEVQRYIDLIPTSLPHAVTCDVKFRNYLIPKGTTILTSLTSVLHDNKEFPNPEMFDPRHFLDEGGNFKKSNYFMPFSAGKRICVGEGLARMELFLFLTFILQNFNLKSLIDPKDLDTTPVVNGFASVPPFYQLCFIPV

Row | IC50 [µM] | SMILES
38 | > 50 | Cc1ccncc1-c1cc(F)c2c(c1)CCc1nnc(C)n1-2
39 | > 50 | Cc1nnc2n1-c1c(F)cc(-c3cncc(F)c3)cc1CC2

biological target: Cytochrome P450 2D6 (Homo sapiens, UniProt P10635); test: Inhibition of human recombinant CYP2D6 using bufuralol substrate by LC-MS/MS method; assay type: ADME; conditions: not given; in short: as §3
Sequence (P10635 whole entry): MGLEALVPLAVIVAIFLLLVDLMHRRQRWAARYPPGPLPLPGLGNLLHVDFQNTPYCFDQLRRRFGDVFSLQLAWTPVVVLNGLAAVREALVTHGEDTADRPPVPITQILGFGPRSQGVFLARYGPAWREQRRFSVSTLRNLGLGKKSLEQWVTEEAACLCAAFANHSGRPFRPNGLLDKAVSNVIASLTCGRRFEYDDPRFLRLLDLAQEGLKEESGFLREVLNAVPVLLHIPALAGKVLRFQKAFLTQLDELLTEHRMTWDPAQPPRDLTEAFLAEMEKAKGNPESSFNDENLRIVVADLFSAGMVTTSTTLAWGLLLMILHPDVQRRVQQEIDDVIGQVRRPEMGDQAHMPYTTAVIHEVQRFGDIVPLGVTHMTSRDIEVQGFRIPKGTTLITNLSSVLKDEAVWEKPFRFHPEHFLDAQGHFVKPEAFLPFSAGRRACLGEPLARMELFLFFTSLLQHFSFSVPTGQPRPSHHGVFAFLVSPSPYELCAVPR

Row | IC50 [µM] | SMILES
40 | > 50 | Cc1ccncc1-c1cc(F)c2c(c1)CCc1nnc(C)n1-2
41 | > 50 | Cc1nnc2n1-c1c(F)cc(-c3cncc(F)c3)cc1CC2

biological target: Cytochrome P450 3A4 (Homo sapiens, UniProt P08684); test: Inhibition of human recombinant CYP3A4 using midazolam substrate by LC-MS/MS method; assay type: ADME; conditions: not given; in short: as §3
Sequence (P08684 whole entry): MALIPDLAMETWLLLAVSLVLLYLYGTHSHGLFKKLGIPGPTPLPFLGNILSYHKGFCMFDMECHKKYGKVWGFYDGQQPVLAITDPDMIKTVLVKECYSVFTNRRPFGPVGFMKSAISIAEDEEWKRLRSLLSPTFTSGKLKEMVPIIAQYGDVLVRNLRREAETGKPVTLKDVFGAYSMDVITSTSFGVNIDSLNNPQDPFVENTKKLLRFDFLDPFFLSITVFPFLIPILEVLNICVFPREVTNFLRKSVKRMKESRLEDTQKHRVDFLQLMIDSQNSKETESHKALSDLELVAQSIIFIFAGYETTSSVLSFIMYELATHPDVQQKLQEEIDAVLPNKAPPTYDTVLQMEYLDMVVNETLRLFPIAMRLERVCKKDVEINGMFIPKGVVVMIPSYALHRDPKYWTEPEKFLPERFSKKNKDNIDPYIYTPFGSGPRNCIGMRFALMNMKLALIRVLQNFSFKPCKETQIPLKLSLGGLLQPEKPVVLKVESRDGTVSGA

Row | IC50 [µM] | SMILES
42 | > 50 | Cc1ccncc1-c1cc(F)c2c(c1)CCc1nnc(C)n1-2
43 | > 50 | Cc1nnc2n1-c1c(F)cc(-c3cncc(F)c3)cc1CC2
